# From PubChem BioAssay
# 5HT1E antag: blocks the human 5-HT1E serotonin receptor | actives 0.99% (n = 65,000) | AID 571 | CHO 5-HT1E Ga15 NFAT-bla reporter, FRET, antagonist | P28566 | inhibition, % at 6 µM;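 active = inhibition above a set limit, the mean inhibition across every tested compound plus 3 SD, cut at about 29% in these data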;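 also: signal is the 460 over 535 nm emission ratio of beta-lactamase substrate; 0% = agonist plus DMSO wells and 100% = wells without agonist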
# Target sequence (P28566 whole entry, looked up): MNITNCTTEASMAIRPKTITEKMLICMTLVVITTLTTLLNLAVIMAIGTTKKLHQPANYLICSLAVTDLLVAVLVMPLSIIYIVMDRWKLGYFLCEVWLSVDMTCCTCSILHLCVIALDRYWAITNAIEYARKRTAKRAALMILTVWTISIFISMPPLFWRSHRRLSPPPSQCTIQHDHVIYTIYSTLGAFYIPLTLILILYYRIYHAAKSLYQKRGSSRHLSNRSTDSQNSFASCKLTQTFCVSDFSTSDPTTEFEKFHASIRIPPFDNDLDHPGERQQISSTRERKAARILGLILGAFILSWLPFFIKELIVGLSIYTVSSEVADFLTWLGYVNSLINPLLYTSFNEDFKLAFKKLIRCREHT
# 5HT1a antag: antagonists of human 5-HT1a serotonin receptor. P08908. actives 0.68% (n = 62,000). inhibition, % at 10 µM. CHO 5-HT1a Ga15 NFAT-bla reporter, antagonist mode. AID 612;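 active = inhibition above the mean of all tested compounds plus 3 SD, cut at about 43% in these data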;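 also: receptor stimulated by 5-CT agonist at 100 nM near EC80; beta-lactamase reporter measured by ratiometric fluorescence of a cleavable substrate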
# HTR1A agonist: 5-HT1a (human) receptor agonism; CHO 5-HT1a Ga15 NFAT-bla reporter, FRET ratio; 0% basal, 100% maximal reference agonist; activation, % at 10 µM; actives 0.56% (n = 65,000); AID 567;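 active = activation above the screen-wide mean activation plus 3 SD, cut at about 19% in these data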;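 also: 0% = DMSO wells and 100% = 5-CT at EC100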
# HTR1E agonist: agonists of human 5-HT1E serotonin receptor; activation, % at 6 µM; AID 574; actives 0.69% (n = 65,000); CHO 5-HT1E Ga15 NFAT-bla reporter, FRET; 0% DMSO wells, 100% control agonist wells;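 active = activation above a set limit, the screen-wide mean activation plus 3 SD, cut at about 8.5% in these data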;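 also: 100% = positive control agonist at 1 µM giving full maximal response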
# HEK293 NFkB inh: inhibitors of the PMA/ionomycin-induced NF-kB reporter in HEK293 cells | inhibition, % at 3 µM | actives 0.21% (n = 62,000) | AID 465 | HEK-293 NF-kB luciferase reporter, luminescence;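 active = inhibition above the mean of all tested compounds plus 3 SD, cut at about 40% in these data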;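 also: 0% = stimulated DMSO wells and 100% = 10 µM reference inhibitor 5653914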
#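 Timing: 1 h pretreatment, 16 h stimulation, 37 °C; system: HEK-293 cells with stable firefly luciferase reporter driven by four HIV NF-kB elements; doses: 3 µM once, 0.30% DMSO; measured by: luciferase luminescence; control set: DMSO and 10 µM reference inhibitor; repeats: single test; reagent: PMA plus ionomycin mix as NF-kB-activating stimulus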
# Jurkat viability: cytotoxicity toward Jurkat cells | Jurkat E6.1 viability, ATP luminescence, 48 h | inhibition, % at 4 µM | actives 1.2% (n = 56,000) | AID 463;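 active = inhibition above the mean inhibition of all tested compounds plus 3 SD, cut at about 28% in these data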
# Active calls of the source: *; x = no result given. In the library only some 3.3% were active in any assay of this set; here they are far more common.
SMILES,5HT1E antag,5HT1a antag,HTR1A agonist,HTR1E agonist,HEK293 NFkB inh,Jurkat viability
CS(=O)(=O)N(CC(=O)N1CCCCCC1)c1ccccc1,-2,12,-1,32*,6,8
Cc1ccc(-c2cc(C(F)F)n3ncc(C(=O)N4CCN5CCCC5C4)c3n2)cc1 (stereo not drawn),-6,-4,0,4,10,3
COC(=O)c1[nH]c2cc(OC)ccc2c1NC(=O)c1ccc2c(c1)OCO2,-10,-4,115*,1,4,x
CCCCn1c(=N)n(CC(O)COc2cccc(C)c2)c2ccccc21 (stereo not drawn),0,43*,-1,0,1,13
O=C(CN1CCN(S(=O)(=O)c2ccc(Cl)cc2)CC1)Nc1ccc2c(c1)OCO2,4,-6,-2,-1,10,0
COc1cc2nc3c4ccccc4n(CC#N)c3nc2cc1OC,5,-11,-2,2,5,-1
CC(C)n1c(=NC(=O)c2ccco2)c(C#N)cc2c(=O)n3ccccc3cc21,4,-6,29*,9.2*,20,0
Cc1ccc(-c2cnc(N)n2C)cc1C,-6,11,3,38*,16,1
CC(C)CCNC(=O)CN(Cc1ccc2c(c1)OCO2)C(=O)CCC(=O)Nc1ccccn1,-2,-12,-1,0,-15,-3
CCOC(=O)C1CCN(C(=O)Cc2c(C(=O)O)n(C)c3ccccc23)CC1,10,2,0,117*,2,-2
CN(C)Cc1cc(C(C)(C)c2cc(CN(C)C)c(O)c(CN(C)C)c2)cc(CN(C)C)c1O,-11,-10,75*,0,14,0
CCOc1ccc(C(=O)c2ccc(OCC)c(N)c2)cc1N,1,13,-3,0,6,12
C=CCSc1nc2ccccc2n1Cc1nnc(-c2cccs2)o1,5,9,5,18*,14,-1
COc1ccc(NC(=O)c2cc(-c3ccccc3OC)on2)cc1,26,22,-3,0,18,92*
CCCC(=O)N1CCN(c2ccc(NC(=O)c3cc4ccccc4o3)cc2Cl)CC1,44*,17,-2,2,27,19
CC1(C)Cc2c(c(=S)nc(-c3ccccc3)n2CCOCCO)CO1,7,-20,0,18*,1,x
COc1cccc(-c2nnc3n2N=C(c2cc(OC)ccc2OC)CS3)c1,44*,12,1,-1,17,x
CCOc1ccccc1-c1nnc(SCC(=O)NC2CC3CCC2C3)n1CC (stereo not drawn),-1,2,-5,11*,19,0
Cc1cc(Cl)ccc1OCCCC(N)=O,-9,1,0,-1,6,-5
O=C(NCC1CCS(=O)(=O)C1)Oc1ccccc1 (stereo not drawn),-8,-6,-4,0,12,-2
O=C(CSc1nnc(-c2ccc(S(=O)(=O)N3CCCC3)cc2)o1)NCc1ccco1,1,12,-4,0,14,4
C=CCN(C(=O)Cn1c(C(=O)OC)cc2oc(C)cc21)c1ccccc1,-1,11,1,-1,8,6
Cc1cccc(C)c1-n1nnnc1SCSc1nnnn1-c1c(C)cccc1C,-5,6,0,0,45*,-9
CCC(=O)N1CCN(c2ccc(NC(=O)c3cc4ccccc4o3)cc2Cl)CC1,36*,31,1,0,12,23
NC12CC3CC(C1)CC(CO)(C3)O2,0,-9,-4,0,8,3
SMILES,5HT1E antag,5HT1a antag,HTR1A agonist,HTR1E agonist,HEK293 NFkB inh,Jurkat viability
COc1ccc(CC(=O)Nc2ccc(-c3nnc(-c4ccccc4)o3)cc2)cc1OC,20,6,1,0,-9,-5
COc1cccc(-c2nc(CS(=O)(=O)CC(=O)NCCCN3CCc4ccccc4C3)c(C)o2)c1,-2,16,2,-1,8,0
CCOC(=O)N1CCC(n2c(SCC(=O)NCCC3=CCCCC3)nc3ccccc3c2=O)CC1,19,60*,0,-1,16,x
O=C(NCc1ccco1)C(c1cccs1)N(C(=O)C1COc2ccccc2O1)c1cccc(O)c1 (stereo not drawn),-4,16,-3,0,5,4
CCC(C)C(NS(=O)(=O)c1ccc(C)cc1)C(=O)NCCN1CCOCC1 (stereo not drawn),1,6,-4,-1,-2,-9
O=C(CN1CCCCC1)Nc1cccc(-n2cnnn2)c1,14,11,-1,0,15,3
CCCn1c(SCC(=O)N2CCN(S(=O)(=O)c3ccc(Cl)cc3)CC2)n[nH]c1=O,10,2,0,9.0*,15,0
O=C(NCCCN1CCN(c2cccc(Cl)c2)CC1)c1ccc(N2CCCC2=O)cc1,-6,46*,15,8,17,x
Cc1cccc(Cn2c(NCC(C)O)nc3c2c(=O)n(C)c(=O)n3C)c1 (stereo not drawn),-4,-18,0,0,12,39*
O=C(Nc1nc(-c2ccccc2)cs1)C1CCCN(S(=O)(=O)c2ccccc2)C1 (stereo not drawn),-2,-18,0,0,11,39*
O=C(Nc1ccc2oc(Cc3ccc(Cl)cc3)nc2c1)c1cccnc1,3,3,-1,1,-10,34*
O=S(=O)(Nc1nccs1)c1ccc(NS(=O)(=O)c2cccs2)cc1,9,-4,2,-1,16,4
CNc1nc(C)c(C#N)c(-c2ccccc2)c1C(C)=O,28,2,0,18*,-7,-5
CC(Oc1ccc(Cl)cc1Cl)C(=O)NCCCN(C)C (stereo not drawn),7,9,-3,-1,4,8
Cc1sc2ncnc(Oc3ccc(-n4ccnc4)cc3)c2c1C,4,6,298*,0,1,5
COc1ccccc1-c1cc(C(=O)Nc2ccccc2SC)no1,0,-1,-3,0,4,-6
Cn1c(-c2ccc(Cl)cc2)cnc1N,-11,-15,-3,1,6,-4
CC(=O)Nc1sc2c(c1CN1CCN(c3ccccn3)CC1)CCCC2,-3,17,2,0,15,-4
COc1cccc(C(c2nnnn2Cc2ccco2)N2CCN(c3cccc(C)c3C)CC2)c1OC (stereo not drawn),-22,52*,3,2,27,0
COc1cccc(NC(=O)N2CCN(c3cccc(C)c3C)CC2)c1,-1,0,-2,30*,12,1
